Bioassay records deposited in PubChem by The Scripps Research Institute Molecular Screening Center.
TAAR1 agonist: agonists of human TAAR1. CHO RD-HGA16 TAAR1, Fluo-8 calcium fluorescence; vehicle wells 0%, saturating PEA agonist 100%. 360,000 tested, 0.99% active. activation, % at 3 µM. Q96RJ0;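 active = activation above the mean activation of all test compounds in the run plus 3 SD, cut at about 38% in these data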
Target sequence (Q96RJ0 whole entry, looked up): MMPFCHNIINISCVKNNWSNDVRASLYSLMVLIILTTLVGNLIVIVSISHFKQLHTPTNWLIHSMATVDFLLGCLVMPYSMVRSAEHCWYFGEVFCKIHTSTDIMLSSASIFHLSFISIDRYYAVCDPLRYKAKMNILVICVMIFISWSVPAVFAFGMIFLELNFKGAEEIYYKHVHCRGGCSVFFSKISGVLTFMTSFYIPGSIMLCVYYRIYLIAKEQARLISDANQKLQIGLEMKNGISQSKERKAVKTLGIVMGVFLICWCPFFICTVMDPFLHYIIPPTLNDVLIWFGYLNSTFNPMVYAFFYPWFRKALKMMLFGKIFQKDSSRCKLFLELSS
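Test system: RD-HGA16 (CHO) cells co-expressing Gα16 and hTAAR1 | Doses: Single dose, 3 µM | Schedule: 17-24 h seeding, 75 min 37 °C dye, 30 min RT | Evaluation: % activation from peak over basal fluorescence ratio, DMSO-to-PEA scaled | Technique: Kinetic Fluo-8 calcium fluorescence | Benchmarks: Low control DMSO, high control PEA (EC100)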
OXTR ag: agonists of human oxytocin receptor; P30559; CHO-OTR cells, Fluo-8 calcium fluorescence; normalized: DMSO 0%, oxytocin 100%; activation, % at 3 µM; 320,000 tested, 0.32% active;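 active = activation above the mean of all tested compounds plus 3 SD, cutoff set per screening run, cut at about 20% in these data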;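 also: peak over basal fluorescence ratio from a 100 s FLIPR kinetic read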
Target sequence (P30559 whole entry, looked up): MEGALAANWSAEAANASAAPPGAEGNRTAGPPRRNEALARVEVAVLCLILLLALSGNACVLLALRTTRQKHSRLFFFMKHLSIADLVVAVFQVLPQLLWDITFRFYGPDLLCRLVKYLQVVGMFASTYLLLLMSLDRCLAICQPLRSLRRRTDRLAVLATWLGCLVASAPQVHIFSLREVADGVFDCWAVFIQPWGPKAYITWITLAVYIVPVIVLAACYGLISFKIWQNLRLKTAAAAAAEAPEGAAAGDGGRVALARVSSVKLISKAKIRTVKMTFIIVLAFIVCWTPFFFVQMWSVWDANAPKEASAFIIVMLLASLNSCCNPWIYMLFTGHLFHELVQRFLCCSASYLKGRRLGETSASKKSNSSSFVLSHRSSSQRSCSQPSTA
V1R ag counter: V1a receptor agonism, counter-screen for OXTR agonists; P37288; CHO-V1R cells, Fluo-8 calcium fluorescence, agonist mode; 0% DMSO, 100% 3 nM vasopressin; activation, % at 3 µM; 320,000 tested, 0.25% active;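 active = activation above the mean activation of all tested compounds plus 3 SD, per screening run, cut at about 20% in these data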;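 also: signal is peak over basal fluorescence ratio across a 100 second FLIPR read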
OXTR potentiate: human OXTR potentiation; P30559; CHO-OTR cells, Fluo-8 calcium fluorescence, potentiator mode; 0% = oxytocin EC15, 100% = EC100; activation, % at 3 µM; 320,000 tested, 0.061% active; AID 2445;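 active = activation above that plate's cutoff, the mean activation of tested compounds plus 3 SD, cut at about 6.6% in these data, passing the limit was not always enough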;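 also: 100% uses oxytocin at 75 nM as the full agonist control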
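assay system = CHO-OTR cells, human receptor | schedule = compound 6 min at room temperature before oxytocin, 100 s read | detection = Fluo-8 intracellular calcium fluorescence, ex 470-495, em 515-575 nm | evaluation = normalized max/min fluorescence ratio, % activation | control set = EC15 oxytocin alone as 0%, 75 nM oxytocin (EC100) as 100%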
TAAR1 antag: human TAAR1 antagonism; Q96RJ0; inhibition, % at 3 µM; 360,000 tested, 1.5% active; CHO RD-HGA16 TAAR1, Fluo-8 calcium fluorescence, antagonist;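 active = inhibition above a per-plate cutoff, the mean inhibition of test compounds on that plate plus 3 SD, cut at about 49% in these data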;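 also: 0% = DMSO plus EC80 beta-PEA response and 100% = DMSO alone without agonist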
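Test system: CHO RD-HGA16 cells bearing hTAAR1 | Reagent: β-PEA, EC80 | Compound dosing: 3 µM, single point | Schedule: Dye loading 75 min at 37 °C, then 30 min room temperature | Signal: Calcium fluorescence with Fluo-8 | Evaluation: Percent inhibition of PEA-evoked calcium signal, max/basal emission ratio | Control set: DMSO-only wells and EC80 β-PEA-stimulated wells | Repeats: Singlicate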
TAAR1 ag confirm: human TAAR1 agonism, confirmed; shares compounds with TAAR1 agonist; CHO RD-HGA16 TAAR1, Fluo-8 calcium fluorescence; scaled: DMSO 0%, maximal phenethylamine 100%; activation, % at 3 µM; 2,400 tested, 82% active;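 active = activation above a cutoff set at the run's mean compound activation plus 3 SD, cut at about 39% in these data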
Ga16 ag counter: nonselective agonist in parental cells, TAAR1 agonist counter-screen | shares compounds with TAAR1 agonist | CHO-Ga16 parental, Fluo-8 calcium fluorescence; normalized to maximal ATP response, DMSO zero | activation, % at 3 µM | 2,400 tested, 50% active;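 active = activation above the run cutoff, the mean activation over all tested wells plus 3 SD, cut at about 12% in these data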;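 also: 0% = DMSO wells and 100% = maximal ATP response on the peak over basal ratio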
TAAR1 desensitize: counter-screen for human TAAR1 agonists: agonists that desensitize TAAR1; CHO RD-HGA16 hTAAR1, Fluo-8 calcium, beta-PEA response inhibition; shares compounds with TAAR1 agonist; 2,400 tested, 46% active; AID 651951; inhibition, % at 3 µM;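 active = inhibition above the run cutoff, the mean inhibition of all test compounds plus 3 SD, cut at about 49% in these data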;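 also: beta-PEA stimulus applied at its EC80; loss of beta-PEA calcium signal after compound pretreatment read as receptor desensitization; 0% = DMSO with beta-PEA at EC80 and 100% = DMSO alone without agonist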
Ga16 nonsel ant: nonselective Ga16 antagonist in TAAR1 agonist counter-screen; AID 651952; inhibition, % at 3 µM; shares compounds with TAAR1 agonist; CHO-Ga16 ATP-induced calcium, Fluo-8 fluorescence; 2,400 tested, 39% active;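 active = inhibition above the plate's mean compound inhibition plus 3 SD, computed per plate, cut at about 22% in these data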;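 also: 0% = EC80 ATP with DMSO and 100% = DMSO wells without ATP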
* = called active by the depositor; nt = no result given. A selection: hits, their analogues and other compounds. The true share with any hit is near 2.3%.

SMILES	TAAR1 agonist	OXTR ag	V1R ag counter	OXTR potentiate	TAAR1 antag	TAAR1 ag confirm	Ga16 ag counter	TAAR1 desensitize	Ga16 nonsel ant
COc1ccc(CC(N)c2csc(Nc3cc(Oc4ccccc4)ncn3)n2)cc1 (stereo not given)	56*	nt	nt	nt	35	58*	32*	52*	42*
COc1cccc(OCCCN2CCC(C(O)(c3ccccc3)c3ccccc3)CC2)c1	42*	nt	nt	nt	37	23	13*	13	26*
CCCc1cc(=O)[nH]c(SCC(=O)N2CCc3ccccc3C2)n1	85*	0	0	0	55*	92*	5	29	0
O=C1NC(Cc2ccccc2)c2nc3cc(F)ccc3c(=O)n2-c2cc(Cl)ccc21 (stereo not given)	72*	4	2	3	24	50*	17*	14	12
COc1ccc(Cn2c(SCc3ccccc3C)nc3cc(OC)c(OC)cc3c2=N)cc1	52*	9	3	-3	9	71*	31*	47	34*
O=C(NCC1CCCO1)c1ccc(COc2ccccc2)o1 (stereo not given)	5	-1	-1	-2	-11	nt	nt	nt	nt
Cc1cc(C)nc(OC(C(=O)O)C(OCc2ccccc2)(c2ccccc2)c2ccccc2)n1 (stereo not given)	113*	-1	0	-7	2	136*	58*	9	-7
C=CC[C@@H](CC(=O)N[C@@H](CO)Cc1ccccc1)C(=O)N[C@H](COC(=O)[C@@H](CC=C)CC(=O)OC(C)(C)C)Cc1c[nH]c2ccccc12	4	-1	0	-9	39	nt	nt	nt	nt
CC(C)N(C(=O)[C@H]1C[C@H](CC(=O)NCc2cccc(C(F)(F)F)c2)C(=O)N2CCc3c([nH]c4cc(-c5ccco5)ccc34)[C@]12C)C(C)C	0	nt	nt	nt	-26	nt	nt	nt	nt
CC(C)c1ccc(C(=O)Nc2nnc(S(=O)(=O)N3CCOCC3)s2)cc1	1	11	12	-11	-5	nt	nt	nt	nt
COc1ccc(OCC(=O)NNC(=S)NC(=O)C2CCCCC2)cc1	65*	1	2	-6	28	78*	51*	38	36*
CC(C)CCNc1ncnc2c1nnn2Cc1ccccc1	7	-1	0	-7	-13	nt	nt	nt	nt
O=C(O)c1ccccc1C(=O)NCCc1ccc(Cl)cc1	60*	1	1	3	17	61*	7	27	9
COc1cc(OC)c(-n2cc(-c3ccc(OC)c(OC)c3)[nH]c2=S)cc1Cl	96*	nt	nt	nt	35	2	2	1	5
O=C(Nc1ccc(S(=O)(=O)N2CCCCC2)cc1)c1ccncc1	11	4	5	-18	0	nt	nt	nt	nt
Cc1ncc(C(O)c2ccc(N(C)C)cc2)n1Cc1ccccc1 (stereo not given)	3	nt	nt	nt	-4	nt	nt	nt	nt
CCOc1ccc(NS(=O)(=O)c2ccc(C(=O)N3CCCCC3)cc2)cc1	67*	24*	28*	-16	42	66*	45*	39	35*
CCOC(=O)/C(=C\C=C1/Sc2cc(OCC)c(OCC)cc2N1CC)C(C)=O	121*	148*	92*	-12	62*	167*	225*	80*	86*
CCCNC(=O)c1cc(-c2ccc3c(c2)OCO3)on1	2	-1	2	-15	-14	nt	nt	nt	nt
Cc1cc(/C=C(\C#N)C(=O)Nc2ccc(F)cc2)c(C)n1-c1ccc(N2CCOCC2)c([N+](=O)[O-])c1	69*	1	0	-7	21	24	10	31	28*
O=C(O)c1ccc(N/N=C/C2=Cc3ccccc3OC2)cc1	89*	5	13	-5	8	54*	39*	33	17
CC(CCc1ccc(O)cc1)N(C)CCc1ccccc1 (stereo not given)	49*	2	1	-1	6	61*	5	5	-6
O=C(CCC1CCCC1)NNC(=O)c1cc2ccccc2cc1O	-5	1	2	-6	2	nt	nt	nt	nt
COc1ccccc1N1CCN(Cc2cn[nH]c2-c2ccc(F)cc2)CC1	121*	13	14	3	0	123*	80*	48	6
O=C(NCCc1ccc(F)cc1)c1coc(=O)c(Br)c1	68*	0	0	-11	35	66*	1	16	8
SMILES	TAAR1 agonist	OXTR ag	V1R ag counter	OXTR potentiate	TAAR1 antag	TAAR1 ag confirm	Ga16 ag counter	TAAR1 desensitize	Ga16 nonsel ant
COc1cc(/C=N/NC(=O)c2cccnc2)ccc1OS(=O)(=O)c1ccc(C)cc1	12	1	1	-11	30	nt	nt	nt	nt
COc1ccc(C)cc1S(=O)(=O)NCC(c1ccco1)N1CCc2ccccc2C1 (stereo not given)	42*	-2	-2	-10	-15	62*	1	19	10
COc1ccccc1CNC(=O)COC(=O)c1cc(-c2ccco2)nc2ccccc12	4	-1	0	3	0	nt	nt	nt	nt
Cc1cc(C)n2nc(C(=O)NCCc3ccccc3)nc2n1	63*	0	1	0	-4	54*	0	9	4
Cc1cc(C)cc(NC(=O)C2CCCN2S(=O)(=O)c2ccc3c(c2)C(C)(C)C(=O)N3C)c1 (stereo not given)	-1	-2	-1	-3	6	nt	nt	nt	nt
COc1ccc(NC(=O)/C(C#N)=C\c2ccc(N3CCOCC3)o2)cc1	135*	70*	117*	-36	76*	49*	60*	65*	62*
O/C(=C\c1nc2ccccc2[nH]1)c1cccs1	2	-1	0	-6	1	nt	nt	nt	nt
CCCCCC/C=C/c1ccc(OC)c([C@H]2[C@H]3C=CC[C@@H](C)[C@@H]3C(=O)N2Cc2ccccc2)c1	0	1	0	-1	4	nt	nt	nt	nt
Cc1ccc(NC(=O)C2CCCN(S(=O)(=O)c3ccc(-n4cnnn4)cc3)C2)cc1 (stereo not given)	1	1	0	-7	5	nt	nt	nt	nt
O=C(O)CCCC(=O)Nc1ccc(Oc2ncnc3cc(Cl)ccc23)nc1	1	0	-1	-1	-16	nt	nt	nt	nt
COc1cc(/C=N/Nc2ccnc(=O)[nH]2)ccc1O	5	nt	nt	nt	-10	nt	nt	nt	nt
